Published values gathered from unrelated publications.
Compare with care: the assays were run in different laboratories.
Target: Serine/threonine-protein kinase PAK 6 (PAK6, Homo sapiens, UniProt Q9NQU5)

For COc1ncccc1-c1cnn2ccc(N3CCN(C(=O)OC(C)C)CC3)nc12, the remaining binding was 97% (binding; competition with immobilised ligand; 1 µM).
With Cn1cc(-c2cc(F)cc(N3CCn4c(cc5c4CCCC5)C3=O)c2CO)cc(Nc2ccc(N3CCN(C4COC4)CC3)cn2)c1=O the inhibition was 22% (enzyme activity; inhibitor; 0.1 µM).
Cn1cncc1[C@](O)(COc1ccc(C#N)cc1-c1ccc(OC(F)(F)F)cc1)c1ccc(C#N)cc1 has a remaining binding of 98% (cell-free assay; competition with immobilised ligand; 1 µM).
With Cc1nn(C)cc1-c1nc2c(N3CCN(Cc4ccc(Cl)cc4)CC3)c(Cl)cnc2[nH]1 the remaining binding was 100% (binding; competition with immobilised ligand; 1 µM).
The remaining binding of Nc1ncc(-c2nc(N3CCOCC3)nc(N3CCOCC3)n2)c(C(F)F)n1 is reported as 79% (binding; competition with immobilised ligand; 10 µM).
For O=c1[nH]c2ccccc2n1C1CCN(Cc2ccc(-c3[nH]c4cc5ncnc5cc4nc3-c3ccccc3)cc2)CC1, the remaining signal was 109% (cell-free assay; 0.5 µM).
With COc1cc(Nc2ncc(F)c(Nc3ccc4c(n3)NC(=O)C(C)(C)O4)n2)cc(OC)c1OC the inhibition was 96% (binding; competition with immobilised ligand; 10 µM).
Cn1cc(-c2cccc(N3CCc4c(sc5c4CC(C)(C)C5)C3=O)c2CO)cc(Nc2ccncn2)c1=O has an inhibition of -7% (enzyme activity; inhibitor; 1 µM).
